Data as given in ChEMBL document CHEMBL4304784, “Discovery of new potent dual sigma receptor/GluN2b ligands with antioxidant property as neuroprotective agents” (Eur J Med Chem, 2019).
In brackets after ≈: the same amount, converted by molar mass.

What was measured:
[1] = biological target: T1, Sigma intracellular receptor 2 (Rattus norvegicus, UniProt Q5U3Y7); assay: Displacement of [3H]-di-o-tolylguanidine from sigma2 receptor in rat liver membranes in the presence of sigma1 receptor ligand (+)-pentazocine incubated for 120 mins by scintillation counting method; type: cell membranes
T1 sequence (Q5U3Y7 whole entry): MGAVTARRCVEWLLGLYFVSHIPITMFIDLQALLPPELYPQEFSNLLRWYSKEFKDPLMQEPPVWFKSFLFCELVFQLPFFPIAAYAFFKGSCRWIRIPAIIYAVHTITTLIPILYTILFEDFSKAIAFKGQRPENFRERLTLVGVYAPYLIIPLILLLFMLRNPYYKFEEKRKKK
How it was run: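 Rat liver membranes (about 100 µg protein) with 3 nM [3H]di-o-tolylguanidine in 50 mM TRIS pH 8.0 containing 500 nM (+)-pentazocine, at rt. Non-specific binding defined with 10 µM unlabeled DTG. Concentrations 10^-5 to 10^-10 M, in duplicate. 120 min, filtration, scintillation counting. Three independent experiments, mean ± SEM.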

[2] = Selectivity ratio of Ki for sigma1 receptor in guinea pig brain membranes to Ki for sigma2 receptor in rat liver membranes; type: cell membranes
[3] = Selectivity ratio of Ki for sigma2 receptor in rat liver membranes to Ki for GluN1a/GluN2B (unknown origin) expressed in mouse L(tk-) cell membranes; type: cell-based
[4] = biological target: Sigma non-opioid intracellular receptor 1 (Cavia porcellus, UniProt Q60492); assay: Displacement of [3H]-(+)-pentazocine from sigma1 receptor in guinea pig brain cortex membranes incubated for 120 mins by solid scintillation counting method; type: cell membranes
Chain of Sigma non-opioid intracellular receptor 1 (Q60492 whole entry): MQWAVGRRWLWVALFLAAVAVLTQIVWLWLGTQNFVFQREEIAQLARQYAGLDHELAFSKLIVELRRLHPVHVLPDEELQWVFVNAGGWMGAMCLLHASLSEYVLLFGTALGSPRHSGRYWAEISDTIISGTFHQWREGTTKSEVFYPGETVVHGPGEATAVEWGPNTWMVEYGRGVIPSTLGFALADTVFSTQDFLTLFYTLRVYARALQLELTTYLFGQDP
How it was run: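 Guinea pig brain cortex membranes (about 100 µg protein) with 2 nM [3H]-(+)-pentazocine in 50 mM TRIS pH 7.4 at 37 °C. Non-specific binding defined with 10 µM unlabeled (+)-pentazocine. Six concentrations, 10^-5 to 10^-10 M, in duplicate. 120 min with shaking, filtration, solid scintillator counting.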

[5] = biological target: Glutamate NMDA receptor; GRIN1/GRIN2B (Homo sapiens, UniProt Q05586+Q13224); assay: Displacement of [3H]ifenprodil from GluN1a/GluN2B (unknown origin) expressed in mouse L(tk-) cell membranes after 120 mins by solid scintillation counting method
Chain of Glutamate NMDA receptor; GRIN1/GRIN2B (Q13224 whole entry, other chains not shown): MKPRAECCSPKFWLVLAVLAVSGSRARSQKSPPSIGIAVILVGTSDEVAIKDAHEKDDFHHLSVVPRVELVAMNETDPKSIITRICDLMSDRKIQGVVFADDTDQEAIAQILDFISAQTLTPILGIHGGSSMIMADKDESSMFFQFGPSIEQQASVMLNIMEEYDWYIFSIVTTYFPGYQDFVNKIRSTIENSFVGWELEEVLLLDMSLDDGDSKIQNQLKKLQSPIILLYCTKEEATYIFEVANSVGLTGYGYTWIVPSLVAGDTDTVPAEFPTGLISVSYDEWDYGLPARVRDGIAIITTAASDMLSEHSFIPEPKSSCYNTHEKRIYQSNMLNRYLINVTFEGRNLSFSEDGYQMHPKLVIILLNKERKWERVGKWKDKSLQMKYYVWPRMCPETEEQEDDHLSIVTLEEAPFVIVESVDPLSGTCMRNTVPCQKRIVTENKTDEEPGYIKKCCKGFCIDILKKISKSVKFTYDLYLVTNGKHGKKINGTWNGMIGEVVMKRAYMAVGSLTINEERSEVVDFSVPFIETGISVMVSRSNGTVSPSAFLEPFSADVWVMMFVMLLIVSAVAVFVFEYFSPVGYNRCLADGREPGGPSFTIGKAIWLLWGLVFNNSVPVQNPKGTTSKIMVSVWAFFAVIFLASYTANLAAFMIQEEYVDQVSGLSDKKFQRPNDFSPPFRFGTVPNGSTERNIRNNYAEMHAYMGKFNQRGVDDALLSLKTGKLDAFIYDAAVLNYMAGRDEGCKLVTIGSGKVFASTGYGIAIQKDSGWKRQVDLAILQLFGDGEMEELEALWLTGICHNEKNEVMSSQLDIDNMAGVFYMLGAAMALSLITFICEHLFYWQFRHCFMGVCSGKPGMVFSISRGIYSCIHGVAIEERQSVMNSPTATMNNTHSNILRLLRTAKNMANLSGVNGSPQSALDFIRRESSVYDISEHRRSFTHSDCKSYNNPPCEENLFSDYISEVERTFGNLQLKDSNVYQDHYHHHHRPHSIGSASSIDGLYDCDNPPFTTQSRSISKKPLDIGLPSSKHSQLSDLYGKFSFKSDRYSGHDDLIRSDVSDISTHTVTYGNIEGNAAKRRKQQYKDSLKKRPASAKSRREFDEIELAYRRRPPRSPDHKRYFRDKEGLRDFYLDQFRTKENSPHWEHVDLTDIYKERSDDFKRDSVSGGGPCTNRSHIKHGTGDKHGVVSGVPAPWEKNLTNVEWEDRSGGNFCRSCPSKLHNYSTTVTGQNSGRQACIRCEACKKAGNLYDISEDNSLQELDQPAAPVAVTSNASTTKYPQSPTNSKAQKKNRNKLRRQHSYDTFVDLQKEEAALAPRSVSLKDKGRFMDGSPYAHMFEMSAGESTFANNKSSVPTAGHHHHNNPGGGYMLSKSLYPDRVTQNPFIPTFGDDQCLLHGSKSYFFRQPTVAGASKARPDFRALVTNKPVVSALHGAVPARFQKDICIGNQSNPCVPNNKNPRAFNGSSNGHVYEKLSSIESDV
How it was run: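 Membranes (about 20 μg protein) from mouse L(tk-) cells stably carrying GluN1a/GluN2B, induced with 4 μM dexamethasone and 4 μM ketamine for 24 h. Incubated with 5 nM [3H]ifenprodil in 5 mM TRIS/1 mM EDTA pH 7.5 at 37 °C, 120 min. Non-specific binding defined with 10 μM ifenprodil.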

[6] = Antioxidant activity assessed as H2O2 radical scavenging activity; type: functional
How it was run: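 Compounds at 0.05, 0.1, 0.2 and 0.4 mg/mL in phosphate buffer pH 7.4. 0.353 mL of 4 mM H2O2 in phosphate buffer added to 2.0 mL of each solution, absorbance read at 239 nm. Percent inhibition calculated from absorbances relative to control. Triplicate, mean ± SEM.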

[7] = Antioxidant activity assessed as ABTS radical scavenging activity incubated for 40 mins; type: functional
How it was run: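 Test compound at 0.05, 0.1, 0.2 and 0.4 mg/mL (200 µL) added to 1.8 mL ethanolic ABTS 7mM. Incubated 40 min at room temperature, absorbance read at 735 nm against ABTS solution. Percent inhibition computed from absorbances and used to derive IC50. Triplicate, mean ± SEM; ascorbic acid as reference.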

[8] = Cytotoxicity against human Hep3B cells assessed as decrease in cell viability incubated for 48 hrs by MTT assay; type: cell-based, Hep 3B2; details: read-out: LD50
How it was run: (§1)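 Cells kept in DMEM Glutamax with 10% FBS and antibiotic/antimycotic at 37 °C, 5% CO2. Seeded 24 h before dosing (SH-SY5Y at 2x10^3 cells/well). Compounds in DMSO serially diluted in medium, final DMSO 1.0%, exposure 48 h. MTT added for 4 h at 37 °C, read A595 minus A655. LD50 from linear regression of dose-log response curves; triplicates, three experiments, mean ± SEM.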

[9] = Cytotoxicity against human HeLa cells assessed as cell viability at 100 uM incubated for 48 hrs by MTT assay relative to control; type: cell-based; details: read-out: Activity
How it was run: (§2)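 Cells kept in DMEM Glutamax with 10% FBS and antibiotic/antimycotic at 37 °C, 5% CO2. Plated at 2x10^3 cells/well 24 h before dosing. Compounds taken from DMSO and diluted in medium, final DMSO ≤1.0%. Exposure 48 h, then MTT added for 4 h at 37 °C. Read as A595 minus A655. Triplicates, at least three independent experiments, mean ± SEM.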

[10] = Cytotoxicity against human HeLa cells assessed as cell viability at 25 uM incubated for 48 hrs by MTT assay relative to control; type: cell-based; details: read-out: Activity; how it was run: as §2
SH-SY5Y = assay: Neuroprotective activity against H2O2-induced toxicity in human SH-SY5Y cells assessed as cell viability at 25 uM pretreated for 48 hrs followed by H2O2 challenge and measured after 4 hrs by MTT assay (reference value: 18 +/- 2.64%); type: functional; details: read-out: Activity
[11] = Cytotoxicity against human Hep3B cells assessed as cell viability at 10 uM incubated for 48 hrs by MTT assay relative to control; type: cell-based, Hep 3B2; details: read-out: Activity; how it was run: as §2
[12] = Cytotoxicity against human HeLa cells assessed as cell viability at 10 uM incubated for 48 hrs by MTT assay relative to control; type: cell-based; details: read-out: Activity; how it was run: as §2
[13] = Cytotoxicity against human SH-SY5Y cells assessed as cell viability at 100 uM incubated for 48 hrs by MTT assay (reference value: 100 +/- 12.00%); type: cell-based; details: read-out: Activity; how it was run: as §2
[14] = Cytotoxicity against human SH-SY5Y cells assessed as cell viability at 10 uM incubated for 48 hrs by MTT assay (reference value: 100 +/- 12.00%); type: cell-based; details: read-out: Activity; how it was run: as §2
[15] = Cytotoxicity against human SH-SY5Y cells assessed as cell viability at 25 uM incubated for 48 hrs by MTT assay (reference value: 100 +/- 12.00%); type: cell-based; details: read-out: Activity; how it was run: as §2
[16] = Cytotoxicity against human SH-SY5Y cells assessed as cell viability at 50 uM incubated for 48 hrs by MTT assay (reference value: 100 +/- 12.00%); type: cell-based; details: read-out: Activity; how it was run: as §2
[17] = Cytotoxicity against human HeLa cells assessed as cell viability at 50 uM incubated for 48 hrs by MTT assay relative to control; type: cell-based; details: read-out: Activity; how it was run: as §2
[18] = Cytotoxicity against human Hep3B cells assessed as cell viability at 25 uM incubated for 48 hrs by MTT assay relative to control; type: cell-based, Hep 3B2; details: read-out: Activity; how it was run: as §2
[19] = Cytotoxicity against human HeLa cells assessed as decrease in cell viability incubated for 48 hrs by MTT assay; type: cell-based; details: read-out: LD50; how it was run: as §1
[20] = Cytotoxicity against human SH-SY5Y cells assessed as decrease in cell viability incubated for 48 hrs by MTT assay; type: cell-based; details: read-out: LD50; how it was run: as §1
[21] = Cytotoxicity against human Hep3B cells assessed as cell viability at 100 uM incubated for 48 hrs by MTT assay relative to control; type: cell-based, Hep 3B2; details: read-out: Activity; how it was run: as §2
[22] = Cytotoxicity against human Hep3B cells assessed as cell viability at 50 uM incubated for 48 hrs by MTT assay relative to control; type: cell-based, Hep 3B2; details: read-out: Activity; how it was run: as §2

SMILES	Ki [1]	Ratio Ki [2]	Ratio Ki [3]	Ki [4]	Ki [5]	IC50 [6]	IC50 [7]	CC50 at 48 h [8]	viability at 48 h, 100 µM [9]	viability at 48 h, 25 µM [10]	viability at 25 µM (SH-SY5Y)	viability at 48 h, 10 µM [11]	viability at 48 h, 10 µM [12]	viability at 48 h, 100 µM [13]	viability at 48 h, 10 µM [14]	viability at 48 h, 25 µM [15]	viability at 48 h, 50 µM [16]	viability at 48 h, 50 µM [17]	viability at 48 h, 25 µM [18]	CC50 at 48 h [19]	also measured
O=C1CCc2ccccc2N1CCCCN1CCN(c2ccccn2)CC1	0.073 µM	1.6	0.9	0.12 µM	0.078 µM																
Cc1c(C)c2c(c(C)c1O)CCC(C)(C(=O)O)O2 (configuration not stated) [TROLOX]						25.88 µg/mL (≈ 103 µM)	22.15 µg/mL (≈ 88.5 µM)														
O=c1oc(-c2ccccc2)nn1CCCCN1CCc2ccc([N+](=O)[O-])cc2C1	0.383 µM	2.2	0.9	0.829 µM	0.412 µM																
COc1cc2c(cc1OC)CN(CCCCn1nc(-c3ccccc3)oc1=O)CC2	0.864 µM	1.8	32	1.6 µM	0.027 µM	27.63 µg/mL (≈ 67.5 µM)	20.95 µg/mL (≈ 51.2 µM)	70 µM	39%	82%	88%	85%	84%	95%	97%	80 to 94%	96%	81%	75%	69 µM	CC50 at 48 h [20]: 77 µM; viability at 48 h, 100 µM [21]: 25%; viability at 48 h, 50 µM [22]: 58%
O=c1oc(-c2ccccc2)nn1CCCCN1CCN(c2ccccn2)CC1	2.8 µM	0.33	12.4	0.944 µM	0.226 µM																
O=C1CCc2ccccc2N1CCCCN1CCN(c2ccc(F)cc2)CC1	0.021 µM	0.76	2.6	0.016 µM	0.0081 µM	24.04 µg/mL (≈ 63 µM)	21.34 µg/mL (≈ 55.9 µM)	77 µM	70%	78%	86%	99%	88%	60%	127%	84 to 121%	116%	70%	83%	128 µM	CC50 at 48 h [20]: 63 µM; viability at 48 h, 100 µM [21]: 41%; viability at 48 h, 50 µM [22]: 54%
O=C1O[C@H]([C@@H](O)CO)C(O)=C1O [ASCORBIC ACID]						17.11 µg/mL (≈ 97.1 µM)	13.85 µg/mL (≈ 78.6 µM)														
Cc1ccc(CN(C)CCCCn2nc(-c3ccccc3)oc2=O)c(C)c1	0.021 µM	0.95	0.8	0.02 µM	0.026 µM	31.44 µg/mL (≈ 86 µM)	25.47 µg/mL (≈ 69.7 µM)	70 µM	22%	74%	100%	100%	86%	28%	121%	85 to 96%	75%	80%	83%	69 µM	CC50 at 48 h [20]: 77 µM; viability at 48 h, 100 µM [21]: 25%; viability at 48 h, 50 µM [22]: 70%
Cc1ccc(CN(C)CCCCN2C(=O)CCc3ccccc32)c(C)c1	0.032 µM	1.9	6.4	0.06 µM	0.005 µM	29.16 µg/mL (≈ 83.2 µM)	26.24 µg/mL (≈ 74.9 µM)	60 µM	47%	59%	98%	77%	79%	78%	92%	79 to 95%	90%	57%	81%	76 µM	CC50 at 48 h [20]: 231 µM; viability at 48 h, 100 µM [21]: 223%; viability at 48 h, 50 µM [22]: 52%
O=c1oc(-c2ccccc2)nn1CCCCN1CCC2(CC1)OCc1ccccc12	0.016 µM	1.2	2	0.019 µM	0.0082 µM	21.19 µg/mL (≈ 52.3 µM)	17.96 µg/mL (≈ 44.3 µM)	51 µM	5%	80%	101%	87%	99%	1%	120%	96 to 104%	50%	60%	90%	55 µM	CC50 at 48 h [20]: 53 µM; viability at 48 h, 100 µM [21]: 4%; viability at 48 h, 50 µM [22]: 42%
COc1cc2c(cc1OC)CN(CCCCN1C(=O)CCc3ccccc31)CC2	0.045 µM	2.6	3.7	0.116 µM	0.012 µM	15.37 µg/mL (≈ 39 µM)	12.35 µg/mL (≈ 31.3 µM)	67 µM	42%	79%	73%	75%	80%	37%	71%	77 to 84%	68%	71%	70%	83 µM	CC50 at 48 h [20]: 36 µM; viability at 48 h, 100 µM [21]: 30%; viability at 48 h, 50 µM [22]: 62%
O=c1oc(-c2ccccc2)nn1CCCCN1CCN(c2ccc(F)cc2)CC1	0.686 µM	0.57	10	0.383 µM	0.068 µM																
O=C1CCc2ccccc2N1CCCCN1CCc2ccc([N+](=O)[O-])cc2C1	0.08 µM	2.2	1.4	0.179 µM	0.058 µM																
